Laboratory results: ChEMBL document CHEMBL1268917, “Synthesis and biological evaluation of radio-iodinated benzimidazoles as SPECT imaging agents for NR2B subtype of NMDA receptor” (Bioorg Med Chem, 2010)

How the values were obtained:
Type in all cases: ADME, organism-based
Intestine [1] = experiment: Biodistribution in ddY mouse intestine assessed per gram of tissue at 14.8 kBq, iv after 180 mins; conditions: in vivo, 3 h
In short: (§1)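 Killed at set times after injection; organs and blood removed, weighed, gamma counted. Data as % injected dose per gram tissue, mean SD, n = 5–6.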

Heart [2] = experiment: Biodistribution in ddY mouse heart assessed per gram of tissue at 14.8 kBq, iv after 5 mins; conditions: in vivo; in short: as §1
Liver [3] = experiment: Biodistribution in ddY mouse liver assessed per gram of tissue at 14.8 kBq, iv after 30 mins; conditions: in vivo, 0.5 h; in short: as §1
Kidney [4] = experiment: Biodistribution in ddY mouse kidney assessed per gram of tissue at 14.8 kBq, iv after 30 mins; conditions: in vivo, 0.5 h; in short: as §1
Brain [5] = experiment: Biodistribution in ddY mouse brain assessed per gram of tissue at 14.8 kBq, iv after 5 mins; conditions: in vivo; in short: as §1
Intestine [6] = experiment: Biodistribution in ddY mouse intestine assessed per gram of tissue at 14.8 kBq, iv after 30 mins; conditions: in vivo, 0.5 h; in short: as §1
Intestine [7] = experiment: Biodistribution in ddY mouse intestine assessed per gram of tissue at 14.8 kBq, iv after 5 mins; conditions: in vivo; in short: as §1
Spleen [8] = experiment: Biodistribution in ddY mouse spleen assessed per gram of tissue at 14.8 kBq, iv after 360 mins; conditions: in vivo, 6 h
In short: (§2)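 Radioiodinated tracer (14.8 kBq) injected via tail vein into male ddY mice (6 weeks, 30–35 g). Organs removed at set times after injection, weighed and gamma-counted; uptake expressed as % injected dose per gram tissue, mean ± SD, n = 5–6.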

Brain [9] = experiment: Biodistribution in ddY mouse brain assessed per gram of tissue at 14.8 kBq, iv after 60 mins; conditions: in vivo, 1 h; in short: as §1
Intestine [10] = experiment: Biodistribution in ddY mouse intestine assessed per gram of tissue at 14.8 kBq, iv after 0.5 mins; conditions: in vivo; in short: as §1
Kidney [11] = experiment: Biodistribution in ddY mouse kidney assessed per gram of tissue at 14.8 kBq, iv after 180 mins; conditions: in vivo, 3 h; in short: as §1
Spleen [12] = experiment: Biodistribution in ddY mouse spleen assessed per gram of tissue at 14.8 kBq, iv after 5 mins; conditions: in vivo; in short: as §2
Blood [13] = experiment: Biodistribution in ddY mouse blood assessed per gram of tissue at 14.8 kBq, iv after 360 mins; conditions: in vivo, 6 h; in short: as §1
Blood [14] = experiment: Biodistribution in ddY mouse blood assessed per gram of tissue at 14.8 kBq, iv after 30 mins; conditions: in vivo, 0.5 h; in short: as §1
Spleen [15] = experiment: Biodistribution in ddY mouse spleen assessed per gram of tissue at 14.8 kBq, iv after 0.5 mins; conditions: in vivo; in short: as §2
Intestine [16] = experiment: Biodistribution in ddY mouse intestine assessed per gram of tissue at 14.8 kBq, iv after 360 mins; conditions: in vivo, 6 h; in short: as §1
Pancreas [17] = experiment: Biodistribution in ddY mouse pancreas assessed per gram of tissue at 14.8 kBq, iv after 0.5 mins; conditions: in vivo; in short: as §2
Spleen [18] = experiment: Biodistribution in ddY mouse spleen assessed per gram of tissue at 14.8 kBq, iv after 60 mins; conditions: in vivo, 1 h; in short: as §2
Lung [19] = experiment: Biodistribution in ddY mouse lung assessed per gram of tissue at 14.8 kBq, iv after 0.5 mins; conditions: in vivo; in short: as §2
Blood [20] = experiment: Biodistribution in ddY mouse blood assessed per gram of tissue at 14.8 kBq, iv after 0.5 mins; conditions: in vivo; in short: as §1
Pancreas [21] = experiment: Biodistribution in ddY mouse pancreas assessed per gram of tissue at 14.8 kBq, iv after 180 mins; conditions: in vivo, 3 h; in short: as §2
Stomach [22] = experiment: Biodistribution in ddY mouse stomach assessed per gram of tissue at 14.8 kBq, iv after 360 mins; conditions: in vivo, 6 h; in short: as §2
Stomach [23] = experiment: Biodistribution in ddY mouse stomach assessed per gram of tissue at 14.8 kBq, iv after 0.5 mins; conditions: in vivo; in short: as §2
Spleen [24] = experiment: Biodistribution in ddY mouse spleen assessed per gram of tissue at 14.8 kBq, iv after 180 mins; conditions: in vivo, 3 h; in short: as §2
Intestine [25] = experiment: Biodistribution in ddY mouse intestine assessed per gram of tissue at 14.8 kBq, iv after 60 mins; conditions: in vivo, 1 h; in short: as §1
Kidney [26] = experiment: Biodistribution in ddY mouse kidney assessed per gram of tissue at 14.8 kBq, iv after 5 mins; conditions: in vivo; in short: as §1
Heart [27] = experiment: Biodistribution in ddY mouse heart assessed per gram of tissue at 14.8 kBq, iv after 180 mins; conditions: in vivo, 3 h; in short: as §1
Heart [28] = experiment: Biodistribution in ddY mouse heart assessed per gram of tissue at 14.8 kBq, iv after 60 mins; conditions: in vivo, 1 h; in short: as §1
Kidney [29] = experiment: Biodistribution in ddY mouse kidney assessed per gram of tissue at 14.8 kBq, iv after 360 mins; conditions: in vivo, 6 h; in short: as §1
Brain [30] = experiment: Biodistribution in ddY mouse brain assessed per gram of tissue at 14.8 kBq, iv after 360 mins; conditions: in vivo, 6 h; in short: as §1
Stomach [31] = experiment: Biodistribution in ddY mouse stomach assessed per gram of tissue at 14.8 kBq, iv after 30 mins; conditions: in vivo, 0.5 h; in short: as §2
Kidney [32] = experiment: Biodistribution in ddY mouse kidney assessed per gram of tissue at 14.8 kBq, iv after 0.5 mins; conditions: in vivo; in short: as §1
Heart [33] = experiment: Biodistribution in ddY mouse heart assessed per gram of tissue at 14.8 kBq, iv after 0.5 mins; conditions: in vivo; in short: as §1
Lung [34] = experiment: Biodistribution in ddY mouse lung assessed per gram of tissue at 14.8 kBq, iv after 180 mins; conditions: in vivo, 3 h; in short: as §2
Liver [35] = experiment: Biodistribution in ddY mouse liver assessed per gram of tissue at 14.8 kBq, iv after 360 mins; conditions: in vivo, 6 h; in short: as §1
Brain [36] = experiment: Biodistribution in ddY mouse brain assessed per gram of tissue at 14.8 kBq, iv after 180 mins; conditions: in vivo, 3 h; in short: as §1
Kidney [37] = experiment: Biodistribution in ddY mouse kidney assessed per gram of tissue at 14.8 kBq, iv after 60 mins; conditions: in vivo, 1 h; in short: as §1
Lung [38] = experiment: Biodistribution in ddY mouse lung assessed per gram of tissue at 14.8 kBq, iv after 30 mins; conditions: in vivo, 0.5 h; in short: as §2
Spleen [39] = experiment: Biodistribution in ddY mouse spleen assessed per gram of tissue at 14.8 kBq, iv after 30 mins; conditions: in vivo, 0.5 h; in short: as §2
Lung [40] = experiment: Biodistribution in ddY mouse lung assessed per gram of tissue at 14.8 kBq, iv after 360 mins; conditions: in vivo, 6 h; in short: as §2
Stomach [41] = experiment: Biodistribution in ddY mouse stomach assessed per gram of tissue at 14.8 kBq, iv after 5 mins; conditions: in vivo; in short: as §2
Liver [42] = experiment: Biodistribution in ddY mouse liver assessed per gram of tissue at 14.8 kBq, iv after 5 mins; conditions: in vivo; in short: as §1
Pancreas [43] = experiment: Biodistribution in ddY mouse pancreas assessed per gram of tissue at 14.8 kBq, iv after 5 mins; conditions: in vivo; in short: as §2
Pancreas [44] = experiment: Biodistribution in ddY mouse pancreas assessed per gram of tissue at 14.8 kBq, iv after 60 mins; conditions: in vivo, 1 h; in short: as §2
Heart [45] = experiment: Biodistribution in ddY mouse heart assessed per gram of tissue at 14.8 kBq, iv after 30 mins; conditions: in vivo, 0.5 h; in short: as §1
Lung [46] = experiment: Biodistribution in ddY mouse lung assessed per gram of tissue at 14.8 kBq, iv after 5 mins; conditions: in vivo; in short: as §2
Stomach [47] = experiment: Biodistribution in ddY mouse stomach assessed per gram of tissue at 14.8 kBq, iv after 60 mins; conditions: in vivo, 1 h; in short: as §2
Liver [48] = experiment: Biodistribution in ddY mouse liver assessed per gram of tissue at 14.8 kBq, iv after 180 mins; conditions: in vivo, 3 h; in short: as §1
Pancreas [49] = experiment: Biodistribution in ddY mouse pancreas assessed per gram of tissue at 14.8 kBq, iv after 30 mins; conditions: in vivo, 0.5 h; in short: as §2
Brain [50] = experiment: Biodistribution in ddY mouse brain assessed per gram of tissue at 14.8 kBq, iv after 30 mins; conditions: in vivo, 0.5 h; in short: as §1
Blood [51] = experiment: Biodistribution in ddY mouse blood assessed per gram of tissue at 14.8 kBq, iv after 180 mins; conditions: in vivo, 3 h; in short: as §1
Heart [52] = experiment: Biodistribution in ddY mouse heart assessed per gram of tissue at 14.8 kBq, iv after 360 mins; conditions: in vivo, 6 h; in short: as §1
Liver [53] = experiment: Biodistribution in ddY mouse liver assessed per gram of tissue at 14.8 kBq, iv after 60 mins; conditions: in vivo, 1 h; in short: as §2
Blood [54] = experiment: Biodistribution in ddY mouse blood assessed per gram of tissue at 14.8 kBq, iv after 60 mins; conditions: in vivo, 1 h; in short: as §1
Pancreas [55] = experiment: Biodistribution in ddY mouse pancreas assessed per gram of tissue at 14.8 kBq, iv after 360 mins; conditions: in vivo, 6 h; in short: as §2
Stomach [56] = experiment: Biodistribution in ddY mouse stomach assessed per gram of tissue at 14.8 kBq, iv after 180 mins; conditions: in vivo, 3 h; in short: as §2
Liver [57] = experiment: Biodistribution in ddY mouse liver assessed per gram of tissue at 14.8 kBq, iv after 0.5 mins; conditions: in vivo; in short: as §1
Blood [58] = experiment: Biodistribution in ddY mouse blood assessed per gram of tissue at 14.8 kBq, iv after 5 mins; conditions: in vivo; in short: as §1
Lung [59] = experiment: Biodistribution in ddY mouse lung assessed per gram of tissue at 14.8 kBq, iv after 60 mins; conditions: in vivo, 1 h; in short: as §2
Brain [60] = experiment: Biodistribution in ddY mouse brain assessed per gram of tissue at 14.8 kBq, iv after 0.5 mins; conditions: in vivo; in short: as §1

CS(=O)(=O)Nc1ccc2nc(CN3CCC(Cc4ccc([125I])cc4)CC3)[nH]c2c1
Drug uptake (Intestine [1]): 7.82 % ID/g
Drug uptake (Heart [2]): 5.83 % ID/g
Drug uptake (Liver [3]): 16.67 % ID/g
Drug uptake (Kidney [4]): 8.79 % ID/g
Drug uptake (Brain [5]): 0.44 % ID/g
Drug uptake (Intestine [6]): 3.07 % ID/g
Drug uptake (Intestine [7]): 1.58 % ID/g
Drug uptake (Spleen [8]): 1.6 % ID/g
Drug uptake (Brain [9]): 0.52 % ID/g
Drug uptake (Intestine [10]): 0.55 % ID/g
Drug uptake (Kidney [11]): 15.23 % ID/g
Drug uptake (Spleen [12]): 3.19 % ID/g
Drug uptake (Blood [13]): 0.36 % ID/g
Drug uptake (Blood [14]): 0.53 % ID/g
Drug uptake (Spleen [15]): 0.9 % ID/g
Drug uptake (Intestine [16]): 6.49 % ID/g
Drug uptake (Pancreas [17]): 0.92 % ID/g
Drug uptake (Spleen [18]): 2.78 % ID/g
Drug uptake (Lung [19]): 3.82 % ID/g
Drug uptake (Blood [20]): 4.74 % ID/g
Drug uptake (Pancreas [21]): 5.39 % ID/g
Drug uptake (Stomach [22]): 3.56 % ID/g
Drug uptake (Stomach [23]): 0.42 % ID/g
Drug uptake (Spleen [24]): 2.85 % ID/g
Drug uptake (Intestine [25]): 3.79 % ID/g
Drug uptake (Kidney [26]): 10.99 % ID/g
Drug uptake (Heart [27]): 6.93 % ID/g
Drug uptake (Heart [28]): 4.35 % ID/g
Drug uptake (Kidney [29]): 10.51 % ID/g
Drug uptake (Brain [30]): 0.47 % ID/g
Drug uptake (Stomach [31]): 2.24 % ID/g
Drug uptake (Kidney [32]): 3.26 % ID/g
Drug uptake (Heart [33]): 9.07 % ID/g
Drug uptake (Lung [34]): 1.61 % ID/g
Drug uptake (Liver [35]): 10.93 % ID/g
Drug uptake (Brain [36]): 0.67 % ID/g
Drug uptake (Kidney [37]): 8.52 % ID/g
Drug uptake (Lung [38]): 1.86 % ID/g
Drug uptake (Spleen [39]): 2.91 % ID/g
Drug uptake (Lung [40]): 0.93 % ID/g
Drug uptake (Stomach [41]): 1.28 % ID/g
Drug uptake (Liver [42]): 19.35 % ID/g
Drug uptake (Pancreas [43]): 3.09 % ID/g
Drug uptake (Pancreas [44]): 4.55 % ID/g
Drug uptake (Heart [45]): 4.29 % ID/g
Drug uptake (Lung [46]): 3.52 % ID/g
Drug uptake (Stomach [47]): 2.4 % ID/g
Drug uptake (Liver [48]): 17.81 % ID/g
Drug uptake (Pancreas [49]): 3.71 % ID/g
Drug uptake (Brain [50]): 0.5 % ID/g
Drug uptake (Blood [51]): 0.55 % ID/g
Drug uptake (Heart [52]): 3.62 % ID/g
Drug uptake (Liver [53]): 13.74 % ID/g
Drug uptake (Blood [54]): 0.54 % ID/g
Drug uptake (Pancreas [55]): 3.72 % ID/g
Drug uptake (Stomach [56]): 4.04 % ID/g
Drug uptake (Liver [57]): 4.6 % ID/g
Drug uptake (Blood [58]): 0.95 % ID/g
Drug uptake (Lung [59]): 1.7 % ID/g
Drug uptake (Brain [60]): 0.32 % ID/g
